Holding throughout (format): functional
Experiment [1] deals with Trichophyton mentagrophytes. The experiment can be described thus: Antifungal activity against Trichophyton mentagrophytes after 48 hrs by agar dilution method. In a few lines:
(§1)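 Clinical isolates, purified and subcultured on SC, SCC and PDA media before testing. Compounds were dissolved as DMSO stocks and diluted into solid medium (PDA) for agar dilution. Inocula for molds and yeast came from 2- to 7-day mature colonies. The read-out was the minimum inhibitory concentration (MIC).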
A general note: Agar dilution tests growth on a series of plates holding different concentrations.

The subject of the next experiment is Trichophyton rubrum. The experiment in a line: Antifungal activity against Trichophyton rubrum after 48 hrs by agar dilution method. The gist of the method:
as §1

For another experiment, the system named is Microsporum canis. The experiment in a line: Antifungal activity against Microsporum canis after 48 hrs by agar dilution method. In a few lines: as §1
The test system of the next experiment is Epidermophyton floccosum. The experiment can be described thus: Antifungal activity against Epidermophyton floccosum after 48 hrs by agar dilution method. In a few lines:
as §1

For the next experiment, the system named is Candida albicans. The experiment in a line: Antifungal activity against Candida albicans after 48 hrs by agar dilution method. In a few lines:
as §1

In brackets after ≈: the same amount, converted by molar mass.

One may read the MIC as the lowest concentration that inhibits growth of the organism. A higher MIC goes with a need for much substance. On to `CCCCCCCCn1nnc2ccccc21`, for which the minimal inhibitory concentration (MIC) in experiment [1] was 64 µg/mL (≈ 277 µM); in the experiment on Trichophyton rubrum it was 64 µg/mL (≈ 277 µM); against Microsporum canis it was 64 µg/mL (≈ 277 µM); in the experiment with Epidermophyton floccosum, 32 µg/mL (≈ 138 µM).
For the compound `c1ccc(C(c2ccccc2)(c2ccccc2)n2nnc3ccccc32)cc1`, the MIC in the experiment on Candida albicans, in the experiment on Trichophyton rubrum and against Epidermophyton floccosum was 64 µg/mL (≈ 177 µM) in each case.
`COc1ccc(C(c2ccccc2)(c2ccccc2)n2cncn2)cc1`: the MIC in experiment [1] amounted to 16 µg/mL (≈ 46.9 µM); in the experiment with Trichophyton rubrum, 32 µg/mL (≈ 93.7 µM); with Microsporum canis it was 32 µg/mL (≈ 93.7 µM); against Epidermophyton floccosum it was 8 µg/mL (≈ 23.4 µM).
As to `c1ccc(C(c2ccccc2)(c2ccccc2)n2cncn2)cc1`, the MIC in experiment [1] turned out to be 32 µg/mL (≈ 103 µM); in the experiment on Trichophyton rubrum, 64 µg/mL (≈ 206 µM); in the experiment on Microsporum canis it was 64 µg/mL (≈ 206 µM); in the experiment with Epidermophyton floccosum, 1 µg/mL (≈ 3.21 µM).
As to `COc1ccc(C(c2ccccc2)(c2ccc(OC)cc2)n2nnc3ccccc32)cc1`, the MIC in experiment [1] came out at 64 µg/mL (≈ 152 µM); against Trichophyton rubrum it was 32 µg/mL (≈ 75.9 µM).
For `Clc1ccccc1C(c1ccccc1)(c1ccccc1)n1ccnc1` [CLOTRIMAZOLE], the MIC came to 0.05 µg/mL (≈ 0.145 µM) in experiment [1]; 4 µg/mL (≈ 11.6 µM) against Candida albicans; 0.5 µg/mL (≈ 1.45 µM) in the experiment on Trichophyton rubrum; 0.065 µg/mL (≈ 0.188 µM) in the experiment with Microsporum canis; 4 µg/mL (≈ 11.6 µM) against Epidermophyton floccosum.
For `OC(Cn1cncn1)(Cn1cncn1)c1ccc(F)cc1F` [FLUCONAZOLE], the MIC came to 1 µg/mL (≈ 3.27 µM) in experiment [1]; 32 µg/mL (≈ 104 µM) with Candida albicans; 32 µg/mL (≈ 104 µM) in the experiment on Trichophyton rubrum; 16 µg/mL (≈ 52.2 µM) in the experiment on Microsporum canis; 0.25 µg/mL (≈ 0.816 µM) in the experiment on Epidermophyton floccosum.
As to `COc1ccc(C(c2ccccc2)(c2ccccc2)n2nnc3ccccc32)cc1`, the MIC (in experiment [1]; against Trichophyton rubrum; with Epidermophyton floccosum) was 64 µg/mL (≈ 163 µM) each time.
As for `CCCCCCCCn1cncn1`, the MIC is 16 µg/mL (≈ 88.3 µM) in experiment [1]; 16 µg/mL (≈ 88.3 µM) against Candida albicans; 16 µg/mL (≈ 88.3 µM) in the experiment with Trichophyton rubrum; 16 µg/mL (≈ 88.3 µM) in the experiment with Microsporum canis; 8 µg/mL (≈ 44.1 µM) against Epidermophyton floccosum.
For `CCCCCn1cncn1`, the MIC (in experiment [1]; against Trichophyton rubrum; against Microsporum canis; against Epidermophyton floccosum) was 64 µg/mL (≈ 460 µM) in each case.
Consider `CCCCCn1nnc2ccccc21`, for which the MIC in experiment [1] turned out to be 32 µg/mL (≈ 169 µM); in the experiment with Candida albicans, 32 µg/mL (≈ 169 µM); in the experiment on Trichophyton rubrum, 32 µg/mL (≈ 169 µM); against Microsporum canis, 16 µg/mL (≈ 84.5 µM); in the experiment on Epidermophyton floccosum, 16 µg/mL (≈ 84.5 µM).

Values taken from ChEMBL document CHEMBL1152478, “Design, synthesis, and antifungal activity of triazole and benzotriazole derivatives” (2009).
